Assay outcomes (PubChem)
This is a sample that favours compounds with a hit; in the whole collection about 2% have one here.
FID counter: compounds displacing fluorescent DNA intercalator, primary screen, artefact control for HCV NS3 helicase inhibitor project, biochemical, FID fluorescence | DNA fluorescent intercalator displacement | inhibition, % at 7.9 µM | AID 1845, 2009 | actives 0.17% (n = 290,000); in the data active = inhibition above about 37%;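 note: 0% = vehicle and 100% = reference compound; higher means more ethidium bromide displaced from hairpin DNA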
eIF4H FP inh: human eIF4H binding inhibitors, primary screen, translation initiation inhibitor project, biochemical, uHTS, fluorescence polarization; Eukaryotic translation initiation factor 4H (Homo sapiens), Q15056; eIF4H fluorescence polarization binding assay; inhibition, % at 35 µM; actives 0.94% (n = 290,000); AID 2012, 2009;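 note: calls also rest on retests at 20 µM and on dose response follow-up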
PABP polyA inh: PABP poly(A) RNA binding inhibitors, primary screen, biochemical, fluorescence polarization, uHTS | Polyadenylate-binding protein 1 (Homo sapiens), P11940 | inhibition, % at 35 µM | actives 1% (n = 290,000) | AID 2014, 2009;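 note: calls also rest on retests at 20 µM and on dose response follow-up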
HCV core dimer: inhibitors of HCV core protein dimerization, primary screen, biochemical, TR-FRET, high-throughput; TR-FRET GST/Flag-core106 dimerization, 1536-well; inhibition, % at 5 µM; actives 0.33% (n = 300,000); AID 1899, 2009;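 active = inhibition above the mean of all tested compounds plus 3 SD, set per screening campaign, cut at about 45% in these data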
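Assay system: tagged HCV core106 pair (GST and Flag); medium: KF-containing HEPES buffer, pH 7.45, DTT, CHAPS, BSA; also added: Eu donor and XL665 acceptor anti-tag antibodies; dosing: 5 µM single dose; timing: compound-protein-antibody incubation 4 h at 22.5 °C; signal: TR-FRET 671 and 617 nm emission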
HCV NS3 hel inh: inhibitors of HCV NS3 helicase, primary screen, biochemical, Cy5 molecular beacon fluorescence | NS3 helicase DNA unwinding | inhibition, % at 10.9 µM | actives 0.56% (n = 290,000) | AID 1800, 2009;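 active = inhibition above the mean of all tested compounds plus 3 SD, set per campaign, cut at about 35% in these data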;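 note: 0% = DMSO wells and 100% = thioflavine S control wells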
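System: Hepatitis C virus NS3 helicase domain fragment enzyme | Reagent: Annealed dual-labelled DNA beacon duplex, ATP-started | Compound dosing: 10.9 µM single point, 0.8% DMSO | Incubation: 1 h reaction at 25 °C, ATP-initiated | Technique: Cy5 fluorescence | Evaluation: Percent inhibition from t60/t0 fluorescence ratio | Benchmarks: Low DMSO, high thioflavine S at 110 µM | Replication: Singlicate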
MLLE-PAM2 inh: inhibitors of PABP1 MLLE–PAM2 peptide binding, primary screen, biochemical, fluorescence polarization, FITC-PAM2, GST-MLLE; inhibition, % at 20 µM; actives 0.36% (n = 360,000); AID 588489, 2011; in the data active = inhibition above about 35%, passing the limit was not always enough;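 note: plate controls were DMSO wells with GST-MLLE for no effect and wells lacking GST-MLLE protein for full effect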
The depositor's hits bear a star; ? = inconclusive; · = no result shown; + = active, no number. Unless noted, the rule behind the calls is not given here.

SMILES	FID counter	eIF4H FP inh	PABP polyA inh	HCV core dimer	HCV NS3 hel inh	MLLE-PAM2 inh
Cc1ccc(N=Cc2nc(-c3ccc(C)cc3)oc2O)cc1	-1	2	0	·	15	-12
CC(C)OCCCNC(=O)c1sc(=S)n(C)c1N	1	-10	14	-9	12	41*
NC(=O)c1sc2nc(-c3cccnc3)ccc2c1N	-16	-10	11	-6	10	15
N#C/C(=C/c1cn(-c2ccccc2)nc1-c1cccc(S(=O)(=O)N2CCCC2)c1)C(=O)NCc1ccco1	-26	44	-7	71*	16	-7
O=C(NCc1cccs1)c1ccc([N+](=O)[O-])cc1Cl	2	-12	-7	-5	19	-5
CCCNC(=O)C1(C)CCN(Cc2ccc3ccccc3c2Br)C1 (stereo unspecified)	·	·	·	·	·	17
O=C(CNc1cccc2ccccc12)N/N=C/c1ccc([N+](=O)[O-])o1	2	85*	+	-1	14	10
CCNC(=O)C1CCCN1C(=O)C(CCCN=C(N)N)NC(=O)C(CC(C)C)NC(=O)C(Cc1cn(Cc2ccccc2)cn1)NC(=O)C(Cc1ccc(O)cc1)NC(=O)C(CO)NC(=O)C(Cc1c[nH]c2ccccc12)NC(=O)C(Cc1cnc[nH]1)NC(=O)C1CCC(=O)N1 (stereo unspecified)	44*	-1	2	5	-92	16
Cc1ccc(C)c(SCC(=O)NC(=O)NC2CCCC2)c1	·	·	·	·	·	15
CCOc1cc(CNCCO)cc(Br)c1OCc1ccc(Cl)cc1	38*	-2	-6	-17	-87	7
Cc1cccc(C)c1-n1cccc1/C=C1/C(=N)N2C(=NC1=O)SN=C2S(C)(=O)=O	-24	5	-1	25	-4	-2
C=CCSC(=C(C#N)C#N)c1cc2c([nH]1)CCCC2	-1	8	20	6	8	5
CCOc1[nH]c(/N=C/c2ccco2)c(C#N)c1C#N	0	100*	126*	-11	7	19
COc1ccc(NC(=O)C2Cc3ccccc3CN2C(=O)c2ccccc2)cn1 (stereo unspecified)	-15	?	?	-3	-2	71*
CNC(=O)COC(=O)c1cc(-c2ccco2)nc2ccccc12	0	74*	60*	48*	35	-5
Cc1cccnc1NC(=S)NC(=O)c1oc2ccccc2c1C	-13	3	0	-3	5	40*
COc1ccc(CCNc2nc(-c3ccc(F)cc3)c(CC(=O)O)s2)cc1OC	-41	80	35*	-5	-5	-53
CCCCC1=CC2=CC(=O)C(C)(OC(=O)CC)C(=O)C2=CN1Cc1ccccc1 (stereo unspecified)	·	36	30	11	·	-20
Cc1ccc(Cc2c(C(C)(C)C)nc3cc(C)c(Br)c(C)n23)cc1	·	·	·	·	·	0
CCCN(CC(=O)Nc1ccc(C(C)=O)cc1)CC(=O)Nc1ccccc1C	-33	?	56*	-5	-1	-21
O=c1oc2ccccc2cc1-c1nc2ccccc2o1	-9	3	-9	3	9	-2
CC(OC(=O)c1ccc(NC(=O)CC#N)cc1)C(=O)Nc1ccc(Oc2ccccc2)cc1 (stereo unspecified)	-17	54*	0	47*	17	-27
COc1ccc(-c2ccc(C(=O)NCC3CCOCC3)c3occc23)c(C)c1	·	·	·	·	·	-1
CC1(C)CC2=C(CO1)C(=S)NC(c1ccccc1)N2CC1CCCO1 (stereo unspecified)	-5	4	9	-1	-15	42*
Nc1cc2nc3ccccc3oc-2cc1=O	-3	92	78*	-24	28	12
SMILES	FID counter	eIF4H FP inh	PABP polyA inh	HCV core dimer	HCV NS3 hel inh	MLLE-PAM2 inh
COc1ccc(C2C=C(c3ccc(Cl)cc3)Nc3nc(NC(C)=O)nn32)cc1 (stereo unspecified)	-3	38	56	9	-10	·
CCN(CC)c1ccc(C(=C2C=CC(=[N+](CC)CC)C=C2)c2ccc(S(=O)(=O)O)cc2S(=O)(=O)[O-])cc1	·	·	·	·	·	1
CN(Cc1ccccc1)C(=O)COC(=O)/C=C/c1ccco1	-11	82*	25*	3	25	5
Cc1ccc([N+](=O)[O-])cc1NC(=S)NC(=O)c1cccnc1	-5	-5	-9	-1	-4	41*
COc1ccc(OC)c(NCCN2C(=O)c3ccccc3C2=O)c1	·	·	·	·	·	14
CCC1C(=O)C(C)(C)C(=O)OC1c1ccc([N+](=O)[O-])cc1 (stereo unspecified)	-3	110*	85*	5	10	7
N=C(N)SCP(=O)(c1ccccc1)c1ccccc1	0	6	-5	11	-8	38*
Cc1cccc(C)c1NC(=O)CSc1nc(C)c(CC(=O)c2ccc(Br)cc2)c(C)c1C#N	-4	-5	-7	70*	4	-20
CCOC(=O)/C=C1\SCC(=O)N1CC(O)CN1C(=O)CS/C1=C\C(=O)OCC	-9	?	75*	-2	5	-11
CN(Cc1cnc2nc(N)nc(N)c2n1)c1ccc(C(=O)NC(CCC(=O)O)C(=O)O)cc1C(F)(F)F (stereo unspecified)	·	·	·	·	·	21
COc1ccc(Cl)cc1NC(=O)C(C)N1CCN(c2ccccn2)CC1 (stereo unspecified)	-23	-12	5	-1	-23	2
O=C(NCCc1cccc(Cl)c1)c1ccc(OC2CCN(Cc3ccccn3)CC2)cc1	4	15	19	·	-36	8
CC1(C(=O)O)CCCN(C(=O)c2ccc(OC(F)F)cc2)C1 (stereo unspecified)	·	·	·	·	·	-6
CCCCNC(=O)C1(C)CCN1C(=O)c1cc(-c2cccs2)oc1C (stereo unspecified)	·	·	·	·	·	7
O=S(=O)(Nc1cc(S(=O)(=O)N2CCOCC2)ccc1NCC1CCCO1)c1ccccc1F (stereo unspecified)	·	·	·	·	·	7
C#CCOCCOCCOCCNc1nc(N2CCN(C(=O)[C@H](CCCCN)n3cc([C@@H](N)CO)nn3)CC2)nc(N2CCN(C(=O)[C@H](Cc3ccc(O)cc3)n3cc([C@@H](N)CC(C)C)nn3)CC2)n1	54*	24	22	-7	-62	-5
Cc1cc2nc(-c3cccc(NC(=O)c4ccc(Br)o4)c3)oc2cc1C	-1	+	86*	11	-2	4
CCc1cc2c(=O)nc3n(c2s1)Cc1ccccc1/C3=C(/O)c1cccc([N+](=O)[O-])c1	-1	52*	69*	10	4	14
CCCc1cc(=O)oc2c(CN3CCCC3)c(O)ccc12	3	31	33	5	-5	2
COC(=O)C1=C(C)N(Cc2ccccc2)C(=NCCCCO)N[C@H]1c1ccccc1	26	28	84*	3	-37	·
O=c1c(-c2cc3ccccc3o2)[n+]([O-])c2ccccc2n1OCc1ccccn1	-2	85	61*	-9	4	2
O=C1CCC[C@@H]2[C@@H](Cc3ccccc3)[C@H](N3CCN(c4ccccc4)CC3)C[C@@H]3CCN1[C@@H]32	·	·	·	·	·	1
